Consider 1 molecule from ChEMBL document CHEMBL1240480, “Design, synthesis and biological evaluation of L-dopa amide derivatives as potential prodrugs for the treatment of Parkinson's disease” (Eur J Med Chem, 2010).

Common to all, as to conditions: in vivo
Series [1] has as its system Rattus norvegicus. Kind of series: Cmax in Wistar rat at 25.4 mg/kg, po assessed as L-dopa level. More on the design: dose 25.4 mg/kg, route oral. The format is ADME, organism-based. The method, boiled down:
(§1)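 Naïve male Wistar rats (250–500 g), fasted overnight, dosed orally in 0.9% saline with benserazide (10 mg/kg) at dose equivalent to 12.5 mg/kg L-dopa. Heparinised tail-vein blood at various times; plasma extracted with 20% TFA in 10 mM metabisulphite with warfarin internal standard; L-dopa quantified by LC-MS/MS (positive ESI) against plasma standard curve 0.39–50 µM.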

Series [2] concerns Rattus norvegicus. Kind of series: Apparent half life in Wistar rat at 25.4 mg/kg, po assessed as L-dopa level. The format is ADME, organism-based. More on the design: dose 25.4 mg/kg, route oral. In outline: as §1
For series [3], the system named is Rattus norvegicus. Kind of series: AUC (0 to 4 hrs) in Wistar rat at 25.4 mg/kg, po assessed as L-dopa level. In kind it is ADME, organism-based, Plasma. On the set-up: time < 4 hr, dose 25.4 mg/kg, route oral. The method, boiled down: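 Naïve male Wistar rats (250–500 g), fasted overnight, dosed with compound in 0.9% saline together with benserazide (10 mg/kg), at a dose molar-equivalent to 12.5 mg/kg L-dopa. Heparinised tail-vein blood was sampled at intervals and the plasma stored at −80 °C. L-dopa was extracted with 20% TFA/10 mM metabisulphite plus warfarin internal standard and quantified by LC-MS/MS (positive ESI) against plasma standard curves.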

One may read the Cmax as the highest concentration seen after dosing. One may read the AUC as concentration integrated over time. On to `CC(C)CC(=O)Oc1ccc(C[C@H](N)C(N)=O)cc1OC(=O)CC(C)C.Cl`, for which the Cmax in the series with Rattus norvegicus [1] worked out at 860 ng/mL. Further, the t1/2 in the series on Rattus norvegicus [2] stood at 1.3 h. In addition, the AUC in the series with Rattus norvegicus [3] amounted to 98 µg·min/mL.
